# Screening data deposited in PubChem BioAssay by The Scripps Research Institute Molecular Screening Center.
# CHRM5 agonist = agonists of human muscarinic M5 receptor (CHRM5) | AID 624037 | CHO-K1 hM5 cells, Fluo-8 calcium fluorescence; 0% DMSO wells, 100% maximal acetylcholine response | P08912 | activation, % at 3 µM | 0.19% of 360,000 active;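 active = activation above the run's mean over test compounds plus 3 SD, cut at about 23% in these data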;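 note: signal is peak over basal fluorescence ratio across the kinetic read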
# Target sequence (P08912 whole entry, looked up): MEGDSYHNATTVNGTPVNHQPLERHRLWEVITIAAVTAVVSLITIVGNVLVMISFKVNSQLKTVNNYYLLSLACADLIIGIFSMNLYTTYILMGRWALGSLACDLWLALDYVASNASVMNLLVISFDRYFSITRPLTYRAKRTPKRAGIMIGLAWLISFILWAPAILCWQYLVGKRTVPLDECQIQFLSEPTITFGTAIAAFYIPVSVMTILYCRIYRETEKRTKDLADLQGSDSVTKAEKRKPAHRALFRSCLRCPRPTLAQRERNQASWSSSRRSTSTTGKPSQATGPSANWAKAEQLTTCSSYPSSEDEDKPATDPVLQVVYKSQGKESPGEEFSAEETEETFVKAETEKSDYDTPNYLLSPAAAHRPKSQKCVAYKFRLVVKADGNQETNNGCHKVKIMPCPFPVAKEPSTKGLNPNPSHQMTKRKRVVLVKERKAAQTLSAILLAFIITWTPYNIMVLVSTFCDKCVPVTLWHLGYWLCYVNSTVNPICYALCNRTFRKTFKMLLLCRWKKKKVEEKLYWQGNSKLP
# M4 PAM = positive allosteric modulators of human muscarinic M4 receptor; P08173; CHO-K1 hM4/Gqi5, Fluo-8 calcium fluorescence, ACh EC20; 0% = ACh EC20, 100% = maximal ACh; activation, % at 3 µM; 0.4% of 360,000 active;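 active = activation above its plate's cutoff, the mean activation of sample wells plus 3 SD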
# CHRM4 agonist = agonists of human muscarinic M4 receptor (CHRM4); CHO-K1 hM4/Gqi5, Fluo-8 calcium fluorescence; vehicle 0%, full acetylcholine response 100%; P08173; 0.14% of 360,000 active; activation, % at 3 µM;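 active = activation above the run mean over all test wells plus 3 SD, cut at about 32% in these data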;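 note: peak over basal fluorescence ratio per well then scaled between controls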
# M5 antag = blocks acetylcholine activation of human M5 receptor. P08912. inhibition, % at 3 µM. CHO-hM5 cells, Fluo-8 calcium fluorescence, ACh EC80. 0.59% of 360,000 active;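 active = inhibition above a per-plate cutoff, the mean of that plate's test compounds plus 3 SD, cut at about 27% in these data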
# CHRM5 PAM = potentiates acetylcholine response at human M5 receptor; 0.3% of 360,000 active; P08912; CHO-K1 hM5, Fluo-8 calcium, ACh EC20 PAM; 0% = ACh EC20, 100% = ACh EC100; activation, % at 3 µM; AID 624038;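 active = activation above the run cutoff, the mean activation of all test compounds plus 3 SD, cut at about 18% in these data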
#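 System – CHO-K1 hM5 cells · Compound – 3 µM, single dose · Incubation – compound preincubation 140 s before EC20 acetylcholine addition · Technique – Fluo-8 calcium fluorescence · Measure – Max/basal fluorescence ratio as % of EC20–EC100 ACh window · Benchmarks – low control EC20 acetylcholine (0%), high control EC100 acetylcholine (100%) · Replication – singlicate, one well per test compound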
# CHRM4 antagonist = CHRM4 antagonism in calcium assay; CHO-hM4 cells, ACh EC80, Fluo-8 calcium fluorescence; AID 624125; 0.73% of 360,000 active; inhibition, % at 3 µM; P08173;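 active = inhibition above its plate's cutoff, the mean inhibition of sample wells plus 3 SD, cut at about 27% in these data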
# Hits are given with their value; . = inactive. Rows were chosen to be rich in hits. Some 1.9% of all compounds tested hit in one or more screens of this group.
SMILES,CHRM5 agonist,M4 PAM,CHRM4 agonist,M5 antag,CHRM5 PAM,CHRM4 antagonist
Nc1ncnc2nc(SCc3ccc(Cl)cc3Cl)[nH]c12,.,.,.,.,.,.
Cc1ccc(C(=O)CCC(=O)Nc2ccc(C)cn2)cc1,.,.,.,.,.,.
CCCC1=NN2C(=N)/C(=C\c3cc(C)n(Cc4ccccc4)c3C)C(=O)N=C2S1,36.1,.,42.2,.,.,.
CCOCCCNC(=O)Cn1ncc2c(=O)oc3ccccc3c21,.,.,.,.,.,39
COc1ccc(N2C(=S)NC3CS(=O)(=O)CC32)cc1 (stereo not drawn),.,.,.,.,.,27.9
CN1CCC(N(C)CC(O)c2ccccc2)CC1 (stereo not drawn),.,.,.,.,.,.
CCOC(=O)[C@]12CCCC=C1N(Cc1ccc3c(c1)OCO3)C(=O)[C@H](CC(=O)N1CCC(c3ccccc3)CC1)C2,.,.,.,.,.,.
O=C(c1ccc(S(=O)(=O)Nc2ccccc2)cc1)N1CCCC(C(F)(F)F)C1 (stereo not drawn),35.7,.,.,.,.,.
CCCC(=O)Nc1ccc(C(=O)NNC(=S)NC(=O)c2ccc(Br)o2)cc1,.,.,.,.,.,34
CC(C)CN(C(=O)COC(=O)C12CC3CC(CC(C3)C1)C2)c1c(N)n(Cc2ccccc2)c(=O)[nH]c1=O,.,.,.,.,.,.
CC(C)c1ccc(CNc2ccc(N3CCOCC3)cc2)cc1,.,.,.,.,.,.
CCc1ccc(OC2(C)CCN(Cc3ccccc3OC(F)F)C2)cc1 (stereo not drawn),.,.,.,.,.,.
Cc1ccc(Oc2ncccc2/C=N/OCc2ccc(Cl)cc2Cl)cc1,.,.,.,.,.,.
CN1CCN(NC(=O)C23CC4CC(CC(C4)C2)C3)CC1,.,.,.,.,.,.
O=C(OCCCN1CCCC1)C1(c2ccccc2)CCCC1,.,.,.,39,.,63
CCCNC(=O)C1CCN(S(=O)(=O)c2c(C)noc2/C=C\c2ccc(OC)cc2)CC1,.,.,.,.,.,.
CC(=O)C1=C(c2ccccc2)NC(=S)NC1c1ccc(O)c(O)c1 (stereo not drawn),.,.,.,.,26,.
Nc1ncnc(Nc2ccc(F)c(Cl)c2)n1,.,11.7,.,.,.,.
CCOC(=O)C1CCCN(C(=S)Nc2ccc(Nc3ccccc3)cc2)C1 (stereo not drawn),32,.,.,.,.,.
Cc1ccccc1Cc1c(C)nc2nc(SCC(=O)NCCCN3CCCCC3)nn2c1C,.,.,.,.,.,.
CCOC(=O)Cn1cnc(-c2ccc([N+](=O)[O-])cc2)c1,.,26.5,.,.,.,.
CCN1C(=O)[C@H]2[C@@H](c3ccc(C)cc3)N3C(=O)N(c4ccc(OC)cc4)C(=O)[C@@]3(Cc3ccc(Cl)cc3)[C@H]2C1=O,.,31,.,.,.,.
CCC(=O)N1CCc2cc(S(=O)(=O)NCCC(=O)N3CCN(c4cccc(C)c4)C(C)C3)ccc21 (stereo not drawn),.,.,.,.,.,.
COc1ccc(C(=O)COC(=O)C(CCSC)NS(=O)(=O)c2ccc(Cl)cc2)cc1 (stereo not drawn),.,.,.,.,.,27
O=[N+]([O-])c1ccc(Nc2ccc(Cl)cc2)nc1,.,.,.,31,.,.
SMILES,CHRM5 agonist,M4 PAM,CHRM4 agonist,M5 antag,CHRM5 PAM,CHRM4 antagonist
CN1[C@@H]2CCC[C@H]1CC(NC(=O)c1nn(C)c3ccccc13)C2 (stereo partly drawn),.,.,.,.,.,.
Cc1cc(C)n(-c2nc(Nc3ccccc3C(F)(F)F)nc(-n3nc(C)cc3C)n2)n1,.,.,.,30.3,.,.
CCOC(=O)c1oc2ccc(/C=N/O)c(Cl)c2c1C,.,.,.,.,.,.
Cc1cc(Nc2nc3ccccc3[nH]c2=O)n(-c2ccccc2)n1,.,.,.,.,23,.
CCC1(c2ccc(F)cc2)NC(=O)N(CC(=O)N2c3ccccc3NC(=O)CC2C)C1=O (stereo not drawn),.,.,.,.,.,.
COC(=O)C(CC(=O)c1cccc(OC)c1)c1ccc(F)cc1 (stereo not drawn),.,.,.,.,.,.
CCOc1ccc(-c2cc(C(=O)N3CCN(c4ccccn4)CC3)c3ccccc3n2)cc1,.,.,.,.,.,.
CC(C)Cn1c(N)c(C(=O)COC(=O)/C=C/c2cccs2)c(=O)n(C)c1=O,.,.,.,.,.,.
OCCN1CCN(CCCN2c3ccccc3Sc3ccc(C(F)(F)F)cc32)CC1,.,.,.,.,.,.
